The record followed here is ChEMBL document CHEMBL1154557, “Induction of choline acetyltransferase activity in cholinergic neurons by stolonidiol: structure-activity relationship” (J Nat Prod, 2000).

Activity calls are given as the source filed them. No cut-off for these calls is given here.

Data set [1] concerns the target T1, Choline O-acetyltransferase (Rattus norvegicus) (UniProt P32738).
T1 sequence (whole entry): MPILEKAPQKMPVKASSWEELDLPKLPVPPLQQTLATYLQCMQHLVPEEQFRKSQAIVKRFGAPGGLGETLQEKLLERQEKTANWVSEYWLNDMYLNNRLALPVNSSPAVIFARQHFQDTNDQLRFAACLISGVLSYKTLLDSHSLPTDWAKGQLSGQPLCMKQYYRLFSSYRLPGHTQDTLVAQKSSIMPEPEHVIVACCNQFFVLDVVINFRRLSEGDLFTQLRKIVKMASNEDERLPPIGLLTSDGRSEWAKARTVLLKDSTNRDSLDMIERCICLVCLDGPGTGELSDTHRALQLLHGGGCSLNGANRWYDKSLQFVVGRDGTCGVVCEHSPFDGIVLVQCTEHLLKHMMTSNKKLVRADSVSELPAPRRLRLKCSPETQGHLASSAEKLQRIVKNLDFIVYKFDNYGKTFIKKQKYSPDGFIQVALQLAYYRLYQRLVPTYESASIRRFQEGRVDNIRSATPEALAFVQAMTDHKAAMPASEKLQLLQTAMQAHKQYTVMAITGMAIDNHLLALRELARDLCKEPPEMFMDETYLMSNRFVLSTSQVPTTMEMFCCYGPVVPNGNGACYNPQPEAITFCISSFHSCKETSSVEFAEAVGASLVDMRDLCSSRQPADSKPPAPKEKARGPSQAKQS
In words: Induction of ChAT activity in rat forebrain cells at 0.1 ug/mL relative to control. The format is cell-based. In a few lines: (§1)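 Basal forebrain from E17–19 rat embryos, papain-dissociated, plated at 1 × 10^6 cells/well in DMEM/F12 with 5% FBS and 5% horse serum. After 7 days of preculture, cells were exposed for 3 days. Lysate (1% Triton X-100, pH 6.8 Tris) was incubated with 25 µM [14C]acetyl-CoA and 8 mM choline with eserine for 1 h at 37 °C. Extracted [14C]ACh was counted. Results are % of control, n = 3.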

The target of data set [2] is T1, Choline O-acetyltransferase (Rattus norvegicus). Briefly: Induction of ChAT activity in rat forebrain cells at 1 ug/mL relative to control. The format is cell-based. The procedure, abridged: as §1
The target is the same in data set [3]. Briefly: Induction of ChAT activity in rat forebrain cultured cells at 0.01 ug/mL after 3 days relative to control. The format is cell-based. In a few lines:
as §1

In data set [4] the target is T2, Choline O-acetyltransferase (Mus musculus) (UniProt Q03059).
T2 sequence (whole entry): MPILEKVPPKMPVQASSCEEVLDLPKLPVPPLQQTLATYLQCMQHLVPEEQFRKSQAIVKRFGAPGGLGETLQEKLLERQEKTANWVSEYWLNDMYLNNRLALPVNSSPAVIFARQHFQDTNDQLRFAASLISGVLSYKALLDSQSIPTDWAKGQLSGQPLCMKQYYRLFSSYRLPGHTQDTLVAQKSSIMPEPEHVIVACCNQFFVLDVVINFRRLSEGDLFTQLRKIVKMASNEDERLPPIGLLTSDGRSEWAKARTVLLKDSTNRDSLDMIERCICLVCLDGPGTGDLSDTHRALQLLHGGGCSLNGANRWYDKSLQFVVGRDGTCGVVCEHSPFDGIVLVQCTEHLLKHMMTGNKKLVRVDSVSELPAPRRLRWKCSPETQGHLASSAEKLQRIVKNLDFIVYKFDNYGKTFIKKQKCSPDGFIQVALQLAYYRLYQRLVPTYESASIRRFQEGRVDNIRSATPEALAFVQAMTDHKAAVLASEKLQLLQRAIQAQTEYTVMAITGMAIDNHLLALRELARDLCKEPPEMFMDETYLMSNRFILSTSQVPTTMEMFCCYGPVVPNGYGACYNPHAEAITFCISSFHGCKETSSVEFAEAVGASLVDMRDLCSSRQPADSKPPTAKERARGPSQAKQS
In words: Induction of ChAT activity in mouse SN49 cultured cells at 0.01 ug/mL after 3 days relative to control. The format is cell-based. The procedure, abridged:
(§2)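 Mouse septal SN49 hybrid cells were grown in DMEM with 10% FBS and plated at 2 × 10^5 cells/well. After 24 h at 37 °C, compound was added for a further 48 h. ChAT was measured in Triton lysates as [14C]acetylcholine formed from 25 µM [14C]acetyl-CoA and 8 mM choline chloride (0.1 mM eserine, 37 °C, 1 h) by scintillation counting. Results are % of control, n = 3, with Dunnett test.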

Data set [5] has as its target T1, Choline O-acetyltransferase (Rattus norvegicus). Briefly: Induction of ChAT activity in rat forebrain cultured cells at 0.1 ug/mL after 3 days relative to control. The format is cell-based. The procedure, abridged: as §1
The target is the same in data set [6]. Briefly: Induction of ChAT activity in rat forebrain cultured cells at 1 ug/mL after 3 days relative to control. The format is cell-based. In a few lines:
as §1

For data set [7], the target named is T2, Choline O-acetyltransferase (Mus musculus). Briefly: Induction of ChAT activity in mouse SN49 cultured cells at 1 ug/mL after 3 days relative to control. The format is cell-based. In a few lines: as §2
Data set [8] has as its target T1, Choline O-acetyltransferase (Rattus norvegicus). Briefly: Induction of ChAT activity in rat forebrain cultured cells at 10 ug/mL after 3 days relative to control. The format is cell-based. The procedure, abridged:
as §1

The target of data set [9] is T2, Choline O-acetyltransferase (Mus musculus). Briefly: Induction of ChAT activity in mouse SN49 cultured cells at 0.1 ug/mL after 3 days relative to control. The format is cell-based. In a few lines: as §2
For data set [10] the target is unchanged. In words: Induction of ChAT activity in mouse SN49 cultured cells at 10 ug/mL after 3 days relative to control. The format is cell-based. In a few lines: as §2
Data set [11] is filed under the species Rattus norvegicus. Briefly: Induction of ChAT mRNA expression in rat forebrain cells at 0.1 ug/mL after 6 hrs by RT-PCR method. The format is functional, cell-based. The procedure, abridged: (§3)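 Cultured rat embryo basal forebrain cells were exposed for 6 h. ChAT mRNA was assessed by RT-PCR, and ethidium bromide-stained products were quantified by optical scanning as relative intensities.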

Data set [12] is filed under the species Rattus norvegicus. In words: Induction of ChAT mRNA expression in rat forebrain cells at 1 ug/mL after 6 hrs by RT-PCR method. The format is functional, cell-based. In a few lines:
as §3

Data set [13] is described as follows: Cytotoxicity against rat forebrain cells at 10 ug/mL. The format is cell-based.
A short description of data set [14]: Cytotoxicity against rat basal forebrain cells at 10 ug/mL.

On to `C=C1CC[C@@H]2O[C@]2(COC(C)=O)C[C@H]2O[C@@]23[C@H](C(C)(C)O)CC[C@@]3(C)CC1`, for which the Activity in data set [1] came out at 89.2%; in data set [2], 210%.

With `C=C1CC[C@@H]2O[C@]2(COC(C)=O)C[C@H]2O[C@@]23[C@H](C(C)(C)O)CC[C@@]3(C)[C@H](OC(C)=O)C1`, the Activity came to 11.5% in data set [1] and 161% in [2].

Regarding `C=C1CC[C@@H](Cl)[C@@](O)(COC(=O)c2ccc(Br)cc2)C[C@H]2O[C@@]23[C@H](C(C)(C)O)CC[C@@]3(C)CC1`, the results for the Activity in data set [1] and in [2] were 96.7% and 95.3%, respectively.

On to `COC1(OC)CC[C@@H]2O[C@]2(CO)C[C@H]2O[C@@]23[C@H](C(C)(C)O)CC[C@@]3(C)CC1`, for which the Activity was 109% in data set [1] and 104% in data set [2].

Turning to `C=C1CC[C@@H](OC)[C@@](O)(CO)C[C@H]2O[C@@]23[C@H](C(C)(C)O)CC[C@@]3(C)CC1`, the Activity in data set [1] turned out to be 89.2%; in data set [2] it was 92.3%.

For `C=C1CC[C@@H]2O[C@]2(CO)C[C@H]2O[C@@]23[C@H](C(C)(C)O)CC[C@@]3(C)CC1` [STOLONIDIOL], the Activity is 130% in [3]; 146% in data set [4]; 178% in [5]; 139% in data set [6]; 145% in data set [7]; 38.2% in data set [8]. The Activity in data set [9] was 142%; in [10], 92.7%; in data set [1], 127%; in [2], 231%; in data set [13], “Toxic”; in [14] it was “Toxic”. Besides, the result in data set [11] and in data set [12] was Active.

Regarding `C=C1CC[C@@H]2O[C@]2(COC(=O)CCCCCCCCCCC)C[C@H]2O[C@@]23[C@H](C(C)(C)O)CC[C@@]3(C)CC1`, the values for the Activity in [1] and in data set [2] were 108% and 143%, respectively.

Consider `C=C1CC[C@@H]2O[C@]2(COC(=O)c2ccccc2)C[C@H]2O[C@@]23[C@H](C(C)(C)O)CC[C@@]3(C)CC1`, for which the Activity in data set [1] stood at 116%; in [2], 173%.

In the case of `C=C1CC[C@@H]2O[C@]2(COC(=O)CCCCCCCCCCCCC)C[C@H]2O[C@@]23[C@H](C(C)(C)O)CC[C@@]3(C)CC1`, the Activity in [1] worked out at 97.6%; in [2], 174%.

For `C=C1CC[C@@H]2O[C@]2(COC(=O)CCCCC)C[C@H]2O[C@@]23[C@H](C(C)(C)O)CC[C@@]3(C)CC1`, the Activity amounted to 139% in data set [1] and 164% in data set [2].

For the compound `C=C1CC[C@@H]2O[C@]2(COC(=O)CCC)C[C@H]2O[C@@]23[C@H](C(C)(C)O)CC[C@@]3(C)CC1`, the Activity was determined as 118% in [1] and 179% in data set [2].

`C=C1CC/C=C(/CO)C/C=C2\[C@H](C(C)(C)O)CC[C@@]2(C)CC1`: the Activity came out at 109% in data set [1] and 122% in [2].
